Each structure is given as a SMILES string. Unmarked numbers belong to inactive results. Results filed as inconclusive are left out. Active and inactive are the calls of the source.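 The calls were made as follows, unless noted: active = growth inhibition above 25% in both replicates, a cutoff set 3 SD above the mean; inconclusive = above 25% in only one replicate; inactive = the rest.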

Test [1] is described as follows: S. cerevisiae growth inhibition in permissive medium (OD615), pilot counter-assay for S. cerevisiae lifespan shortening project, permissive growth control (AID 705). The note with it: OD615, 24 h, at 10 µM, active compounds read high. The method in brief: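 Material: engineered DeaD yeast; compound dosing: one dose 10 µM, DMSO 0.25% final; measure: yeast growth inhibition indicated by reduced 24 h OD615; detection: OD615 turbidity read; incubation: cells pre-grown 4 h, then 24 h compound exposure, 30 °C humidified; medium: permissive synthetic complete medium with raffinose and galactose carbon sources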

Test [2] can be described thus: S. cerevisiae growth inhibition in restrictive medium, OD615, pilot screen, restrictive growth control, yeast lifespan reduction project (AID 706;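 active = growth inhibition above a set limit, 3 SD over mean compound inhibition, in both replicates, cut at about 43% in these data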;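 also: modified DeaD lifespan yeast strain shifted to restrictive glucose medium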). The conditions noted are these: OD615, 48 h, at 10 µM, active compounds read high. The method in brief: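 material = engineered S. cerevisiae DeaD strain | medium = glucose-based CSMM-D restrictive medium | times = 4 h pre-incubation, 48 h exposure at 30 °C | technique = OD615 absorbance reading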

The nature of test [3]: doxorubicin toxicity protection in MRP-1 cells – H69AR cells, CellTiter-Glo, duplicate, MRP-1 activator project, pilot screen (AID 807;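 active = viability increase at or above a cutoff of the median across tested compounds plus 3 SD, cut at about 8.5% in these data, passing the limit was not always enough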;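 also: compound pretreatment 18-22 h then 72 h combined with doxorubicin; 0% = doxorubicin alone and 100% = vehicle without doxorubicin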). The note with it: H69AR viability with doxorubicin, CellTiter-Glo luminescence; at 10 µM; active compounds read high. In general terms: Cellular ATP, detected with luciferase, serves as a proxy for viable cell number.
A short description of test [4]: viability of HCT116 without oncogenic beta-catenin – human colon tumor cells, pilot screen (AID 823;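 active = cell viability at or below a set limit in both duplicate runs, the limit being the all-compound median minus 4 SD, cut at about 23% in these data, passing the limit was not always enough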;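 also: 0% = wells killed by 20 µM Hyamine and 100% = untreated DMSO cell wells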). The note with it: HCT116 beta-catenin knockout viability, CellTiter-Glo, 60 h; at 10 µM; active compounds read low.
Test [5] in a line: viability of PTEN-null HCT116 cells – cell-based, HCT116 clonal line, CellTiter-Glo, pilot screen (AID 824;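 active = viability at or below 27.92% in each of two runs, the all-compound median minus 4 SD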;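 also: 0% = 20 µM Hyamine control and 100% = vehicle cell control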). The note with it: HCT116 PTEN-deleted viability, 60 h, at 10 µM, active compounds read low.
A short description of test [6]: RAM pathway blockade in budding yeast – dse1pr::URA3 reporter, 5-FOA selection, pilot screen (AID 869;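 active = inhibition over a set limit, the all-compound mean plus 3 SD, in both replicate runs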;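 also: 0% = DMSO wells with no growth and 100% = 10 µM 1-NA-PP1 with full growth; RAM network block rescues cells from 5-FOA so hits raise OD615 growth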). The conditions noted are these: S. cerevisiae dse1pr::URA3 5-FOA growth, OD615, 2 d; at 10 µM; active compounds read high; strain carries analog-sensitive mutant Cbk1 kinase.
Test [7] in a line: RAM signaling pathway blockade in yeast – S. cerevisiae, Pdr1DBD-CYC8 efflux-inhibited sensitized strain, primary screen (AID 1298;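 active = RAM network inhibition above 8.4% in each of two replicates, 3 SD over the compound average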;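 also: 0% = DMSO untreated cells without growth and 100% = 10 µM 1-NA-PP1 full growth; higher means more yeast growth rescued from 5-FOA killing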). The conditions noted are these: S. cerevisiae cbk1-as DSE1-URA3 strain, 5-FOA growth OD615, 2 d; at 50 µM; active compounds read high.

The term viability denotes a read-out of living cells in per cent, often relative to untreated cells. By inhibition is commonly meant the change of the read-out against control, counted positive when it falls. As for `Cc1ccc(Sc2oc(/C=N/n3cnnc3)cc2Br)cc1`, the growth inhibition in test [1] was 0.63%; in test [2], 4.41%. The viability increase in test [3] is -7%. Moreover, the viability was 6.77% (active) in test [4] and 6.87% (active) in test [5]. In addition, the inhibition in test [6] is 1.4%. The RAM network inhibition in test [7] was 3.27%.
Turning to `O=C(Cn1cc2c(n1)CCCC2)NC1CCCCCC1`, the results for the growth inhibition in test [1] and in test [2] were 4.4% and 2.47%, respectively. In addition, the viability increase in test [3] is -1.14%. For the same compound, the viability in test [4] is 99.2%; in test [5] it was 93.6%. In test [6], the inhibition is 0.485%. Also, in test [7], the RAM network inhibition is 2.95%.
In the case of `O=C(c1cc2ccccc2cc1OCC(O)CN1CCCCC1)N1CCCCC1` (stereo unspecified), the growth inhibition in test [1] was 2.48%; in test [2], 0.51%. The viability increase in test [3] was -4.18%. Moreover, the viability is 86.6% in test [4] and 83.5% in test [5]. Further, in test [6], the inhibition is 0.285%. The RAM network inhibition in test [7] is -0.89%.
As to `CCOc1ccc(N(CC(=O)NCC(C)C)S(C)(=O)=O)cc1`, the results for the growth inhibition in test [1] and in test [2] were 6.66% and -4.28%, respectively. The viability increase in test [3] was -0.04%. Also, the viability in test [4] is 98%; in test [5], 102%. In addition, the inhibition in test [6] is 0.96%. The RAM network inhibition in test [7] is 1.12%.
In the case of `CC(=O)NC(CCS(C)(=O)=O)C(=O)Nc1cccc(Cl)c1Cl` (stereo unspecified), the figures for the growth inhibition in test [1] and in test [2] were -2.35% and -13.9%, respectively. Also, in test [3], the viability increase was -4.63%. Also, the viability was 101% in test [4] and 97% in test [5]. The inhibition in test [6] was 2.29%. The RAM network inhibition in test [7] was -0.83%.
With `CCOCCCNC(=O)C(c1ccc(Cl)cc1)N1CCN(C(=O)c2ccco2)CC1` (stereo unspecified), the growth inhibition is -19.4% in test [1] and -17.1% in test [2]. Also, the viability increase in test [3] was -2.12%. The viability in test [4] is 101%; in test [5], 96.2%. For the same compound, the inhibition in test [6] was 2.34%. Also, the RAM network inhibition in test [7] is 5.86%.
With `COc1cc(C2C(C(=O)OC(C)C)=C(C)Nc3ncnn32)cc(OC)c1OC` (stereo unspecified), the growth inhibition in test [1] was -8.66%; in test [2], -10.4%. Further, the viability increase in test [3] was -3.15%. The viability in test [4] was 100%; in test [5], 96.8%. Besides, the inhibition in test [6] is 1.19%. Besides, the RAM network inhibition in test [7] was 1.44%.
Turning to `CS/C(=N\S(=O)(=O)c1ccc(N)cc1)NS(=O)(=O)c1cccs1`, the results for the growth inhibition in test [1] and in test [2] were -0.825% and -11.5%, respectively. The viability increase in test [3] was -0.88%. The results for the viability in test [4] and in test [5] were 103% and 102%, respectively. For the same compound, the inhibition in test [6] is 0.23%. The RAM network inhibition in test [7] was 3.11%.
As for `CC(=O)NCCOc1c(C)cc(S(N)(=O)=O)cc1C`, the growth inhibition in test [1] was 0.295%; in test [2] it was -6.93%. Besides, the viability increase in test [3] is -1.25%. Moreover, the viability was 92.4% in test [4] and 90.1% in test [5]. Besides, the inhibition in test [6] was 0.43%. For the same compound, the RAM network inhibition in test [7] was 1.68%.
Consider `Cc1csc2nc(CNC(=O)CCC(=O)O)cn12`, for which the values for the growth inhibition in test [1] and in test [2] were -8.41% and -2.59%, respectively. Further, in test [3], the viability increase is -0.98%. Moreover, the viability in test [4] was 101%; in test [5], 99.5%. Besides, the inhibition in test [6] was 1.4%. The RAM network inhibition in test [7] is 2.71%.
As to `CCC(Sc1nncn1C)C(=O)Nc1nnc(-c2ccc(Cl)cc2)s1` (stereo unspecified), the figures for the growth inhibition in test [1] and in test [2] were 5.38% and 32.9%, respectively. For the same compound, in test [3], the viability increase is -2.63%. The viability is 94.1% in test [4] and 93.5% in test [5]. Also, the inhibition in test [6] was 0.955%. Besides, in test [7], the RAM network inhibition was 4.37%.
Turning to `CC(=O)NC(CCS(C)(=O)=O)C(=O)Nc1ccc(Cl)c(Cl)c1` (stereo unspecified), the figures for the growth inhibition in test [1] and in test [2] were -4.26% and -6.39%, respectively. Also, in test [3], the viability increase was -1.98%. For the same compound, the viability was 96.9% in test [4] and 89.6% in test [5]. Further, in test [6], the inhibition was 1.11%. For the same compound, the RAM network inhibition in test [7] was 1.53%.
In the case of `Cc1cccc(N(C(=O)Nc2ccccc2)C2=NCC(C)S2)c1` (stereo unspecified), the growth inhibition is -14.6% in test [1] and -6.9% in test [2]. Besides, the viability increase in test [3] was 0.22%. The viability in test [4] was 103%; in test [5], 94.4%. Besides, the inhibition in test [6] is -0.8%. Also, in test [7], the RAM network inhibition is 2.52%.
As for `Cc1ccc(-c2nc(CS(=O)CC(=O)NCCCN3CC(C)CC(C)C3)c(C)o2)cc1` (stereo unspecified), the values for the growth inhibition in test [1] and in test [2] were -14.2% and -13.2%, respectively. In addition, the viability increase in test [3] was -4.27%. Besides, the viability was 77.5% in test [4] and 79.1% in test [5]. Also, in test [6], the inhibition is 0.255%. Besides, in test [7], the RAM network inhibition is 2.65%.
For `Cc1ccc2sc(NC(=O)CN3C(=O)CCC3=O)nc2c1C`, the growth inhibition in test [1] was -10.4%; in test [2], -12.7%. Also, in test [3], the viability increase is 2.23%. Also, the figures for the viability in test [4] and in test [5] were 114% and 109%, respectively. Also, the inhibition in test [6] was 0.805%. Further, the RAM network inhibition in test [7] was 2.15%.
For `N#Cc1c2n(c3c(=O)n(CC(=O)c4ccc(Br)cc4)cnc13)CCCC2`, the growth inhibition in test [1] is -18.3%; in test [2] it was -5.47%. In test [3], the viability increase is -0.17%. For the same compound, the viability is 86.1% in test [4] and 86% in test [5]. The inhibition in test [6] is 0.885%. For the same compound, the RAM network inhibition in test [7] was 2.03%.
On to `CCCCCn1c(SCC(=O)OC)nc2c1c(=O)[nH]c(=O)n2C`, for which the values for the growth inhibition in test [1] and in test [2] were -16.6% and -10.6%, respectively. Moreover, the viability increase in test [3] was -0.86%. Moreover, the viability in test [4] is 103%; in test [5] it was 102%. Also, in test [6], the inhibition is 1.29%. For the same compound, the RAM network inhibition in test [7] was 0.79%.
Consider `CCOC(=O)CNC(=O)Cn1cnc2sc(C)c(S(=O)(=O)N3CCC(C)CC3)c2c1=O`, for which the growth inhibition in test [1] is -5.06%; in test [2] it was -1.62%. For the same compound, in test [3], the viability increase is -2.55%. Further, the viability is 94% in test [4] and 93.6% in test [5]. The inhibition in test [6] was 0.32%. Besides, the RAM network inhibition in test [7] was 4.1%.

The record behind these values is PubChem BioAssay.
